Test [1] deals with Apoptosis regulator Bcl-2 (Homo sapiens, UniProt P10415). Put plainly: Displacement of FITC-BIM from recombinant human Bcl-2 expressed in Escherichia coli after 30 mins by fluorescence polarization assay. The procedure, abridged: (§1)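 Fluorescence polarization competition: serial compound dilutions in 20 mM Hepes-KOH pH 7.4, 150 mM NaCl with 50 nM FITC-BIM; after 5 min, E. coli-expressed recombinant protein added at 1 µM; polarization read after 30 min incubation. Triplicates; Ki from nonlinear regression of competitive binding curves.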
Chain of Apoptosis regulator Bcl-2 (P10415 whole entry): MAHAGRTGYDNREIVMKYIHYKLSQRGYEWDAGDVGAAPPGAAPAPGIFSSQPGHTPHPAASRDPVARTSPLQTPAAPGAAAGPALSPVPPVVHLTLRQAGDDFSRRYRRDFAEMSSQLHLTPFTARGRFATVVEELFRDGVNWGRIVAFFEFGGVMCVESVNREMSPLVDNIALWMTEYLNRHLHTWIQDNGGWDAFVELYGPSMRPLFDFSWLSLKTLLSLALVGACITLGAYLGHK
A general note: Polarisation of emitted light reports the rotation of a fluorescent probe.

Another test has as its target Bcl-2-like protein 1 (Homo sapiens, UniProt Q07817). The test can be described thus: Displacement of FITC-BIM from recombinant human Bcl-XL expressed in Escherichia coli after 30 mins by fluorescence polarization assay. The procedure, abridged: as §1
For test [2], the system named is MEF. Put plainly: Induction of apoptosis in MEF assessed as appearance of fragmented nuclei and cell membrane blebbing at 15 uM after 24 hrs by DAPI staining. The format is functional, cell-based. The following applies: Mus musculus. The procedure, abridged: (§2)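 MEF wild-type or knockout clones (Bcl2, Bad, Bid, Bak, Bax, Bax/Bak) treated 24 h with compound (15 µM for single-concentration data) or 0.1% DMSO vehicle; apoptosis scored by fragmented nuclei and membrane blebbing. EC50 values are means of three experiments with s.d.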

Test [3] relates to MEF. The test can be described thus: Induction of apoptosis in Bax/Bak-deficient MEF assessed as appearance of fragmented nuclei and cell membrane blebbing at 15 uM after 24 hrs by DAPI staining. The following applies: Mus musculus. In kind it is functional, cell-based. The procedure, abridged:
as §2

Test [4] concerns MEF. Put plainly: Induction of apoptosis in Bcl2-deficient MEF assessed as appearance of fragmented nuclei and cell membrane blebbing at 15 uM after 24 hrs by DAPI staining. The following applies: Mus musculus. The format is functional, cell-based. The procedure, abridged:
as §2

Test [5] has as its system MEF. Put plainly: Induction of apoptosis in Bad-deficient MEF assessed as appearance of fragmented nuclei and cell membrane blebbing at 15 uM after 24 hrs by DAPI staining. In kind it is functional, cell-based. The following applies: Mus musculus. The procedure, abridged: as §2
The test system of test [6] is MEF. Put plainly: Induction of apoptosis in Bid-deficient MEF assessed as appearance of fragmented nuclei and cell membrane blebbing at 15 uM after 24 hrs by DAPI staining. The format is functional, cell-based. The following applies: Mus musculus. The procedure, abridged:
as §2

Test [7] has as its system MEF. The test can be described thus: Induction of apoptosis in Bak-deficient MEF assessed as appearance of fragmented nuclei and cell membrane blebbing at 15 uM after 24 hrs by DAPI staining. In kind it is functional, cell-based. The following applies: Mus musculus. The procedure, abridged: as §2
Test [8] relates to MEF. Put plainly: Induction of apoptosis in Bax-deficient MEF assessed as appearance of fragmented nuclei and cell membrane blebbing at 15 uM after 24 hrs by DAPI staining. The format is functional, cell-based. The following applies: Mus musculus. The procedure, abridged: as §2

Our source for the Ki and Activity values is ChEMBL document CHEMBL3414479, “Structure-based lead optimization and biological evaluation of BAX direct activators as novel potential anticancer agents” (J Med Chem, 2015).

Molecules are shown by their SMILES. Calls of active or inactive are those of the source. The calls are words filed in the database; no cut-off is given here. Bounds are passed on as bounds.

Chain of Bcl-2-like protein 1 (Q07817 whole entry, the tested form may be a part): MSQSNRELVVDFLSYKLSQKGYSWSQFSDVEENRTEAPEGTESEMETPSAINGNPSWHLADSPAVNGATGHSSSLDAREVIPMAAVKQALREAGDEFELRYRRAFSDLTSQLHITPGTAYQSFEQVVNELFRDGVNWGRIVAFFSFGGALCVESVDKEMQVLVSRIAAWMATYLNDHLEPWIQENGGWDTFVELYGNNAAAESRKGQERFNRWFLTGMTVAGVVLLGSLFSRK

A word on the Ki: it is the dissociation constant of the complex between target and ligand, obtained from inhibition or displacement. For `CCOc1ccccc1C(=O)C(=O)C1C(=O)N(c2nc(-c3ccccc3)cs2)N=C1C` (stereo not given), the Ki (in [1]; at Bcl-2-like protein 1) was greater than 100 µM each time. For the same molecule, the result in the test on MEF [2] and with MEF [3] was inactive.

`CC1=NN(c2nc(-c3ccccc3)cs2)C(=O)/C1=C/C(c1ccccc1)c1ccccc1`: the results for the Ki (in [1]; at Bcl-2-like protein 1) were 1.6 µM and greater than 100 µM, respectively. Moreover, the outcome with MEF [2], with MEF [4], with MEF [5], with MEF [6], with MEF [7] and in the test with MEF [8] was Active. The result in the test with MEF [3] was inactive.

For the molecule `CCOc1ccccc1N/N=C1\C(=O)N(c2cc(O)cc(-c3cccc(N)c3)c2)N=C1C`, the Ki (in [1]; at Bcl-2-like protein 1) was greater than 100 µM in each case. The result in the test on MEF [2], in the test with MEF [4], in the test on MEF [5], in the test with MEF [6], in the test with MEF [7] and with MEF [8] was Active. The result in the test with MEF [3] was inactive.

For the molecule `CC1=NN(c2nc(-c3ccccc3)cs2)C(=O)/C1=C/c1ccc2ccccc2c1`, the results for the Ki (in test [1]; on Bcl-2-like protein 1) were 2 µM and 3.4 µM, respectively. Further, the outcome with MEF [2], with MEF [4], in the test on MEF [5], in the test with MEF [6], with MEF [7] and with MEF [8] was Active. Also, the result with MEF [3] was inactive.

In the case of `CCOc1ccccc1CC(=O)C1C(=O)N(c2nc(-c3ccccc3)cs2)N=C1C` (stereo not given), the Ki (in test [1]; at Bcl-2-like protein 1) was greater than 100 µM in each case. Besides, the result with MEF [2] and in the test on MEF [3] was inactive.

Regarding `CCOc1ccccc1N/N=C1\C(=O)N(c2cc(O)cc(-c3ccncc3)c2)N=C1C`, the Ki is greater than 100 µM in [1] and 30.9 µM on Bcl-2-like protein 1. The result in the test on MEF [2], with MEF [4], in the test on MEF [5], in the test on MEF [6] and in the test with MEF [7] was Active. Also, the outcome in the test with MEF [8] and in the test with MEF [3] was inactive.

Consider `CCOc1ccccc1N/N=C1\C(=O)N(c2cc(O)cc(-c3ccccc3)c2)N=C1C`, for which the Ki (in [1]; on Bcl-2-like protein 1) was greater than 100 µM throughout. Moreover, the outcome with MEF [2], with MEF [4], in the test with MEF [5], in the test on MEF [6] and in the test with MEF [7] was Active. Moreover, the outcome in the test with MEF [8] and in the test with MEF [3] was inactive.

For the molecule `CCOc1ccccc1N/N=C1\C(=O)N(c2cccc(-c3ccc(N(C)C)cc3)c2)N=C1C`, the figures for the Ki (in test [1]; on Bcl-2-like protein 1) were 4.2 µM and greater than 100 µM, respectively. The result with MEF [2], with MEF [4], in the test with MEF [5], with MEF [6], in the test on MEF [7] and in the test with MEF [8] was Active. The outcome in the test with MEF [3] was inactive.

Turning to `CC1=NN(c2nc(-c3ccccc3)cs2)C(=O)/C1=C/c1ccc(-c2ccccc2)cc1`, the Ki in [1] came to 1.6 µM; at Bcl-2-like protein 1, 3.1 µM. Also, the result in the test with MEF [2], in the test on MEF [4], in the test with MEF [5], with MEF [6], with MEF [7] and in the test with MEF [8] was Active. Also, in the test on MEF [3], the result was inactive.

Consider `CCOc1ccccc1N/N=C1\C(=O)N(c2cc(O)cc(-c3cccs3)c2)N=C1C`, for which the Ki (in test [1]; on Bcl-2-like protein 1) was greater than 100 µM throughout. Further, the result with MEF [2] and in the test with MEF [3] was inactive.
